Data taken from publication PMC9942841 (Proceedings of the National Academy of Sciences of the …, 2023).
Peptide text beside a SMILES is read from it.

Key:
[1] = tested on: mixed P. aeruginosa–S. aureus biofilms; experiment: Clearance of established biofilm; format: cell-based, Pseudomonas aeruginosa + Staphylococcus aureus; conditions: concentrations <32 μM in PBS, 24 h, 37°C; crystal violet, 595 nm
In short: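 Preformed mixed P. aeruginosa–S. aureus biofilms were treated with the test compound, with gentamicin as comparator. Residual biomass was stained with crystal violet, and the solubilised dye was read spectrophotometrically at 595 nm. Results are expressed as biofilm percentage. The assay was run in both 96-well round-bottom plates and round-bottom tubes.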

nude mice = experiment: In vivo safety assay; parameters: species or system mouse; conditions: 10 mg/kg or 20 mg/kg subcutaneously, 24 h after injection
In short: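 Twelve 6-week-old female athymic NU/NU nude mice were randomised into 3 groups of 4. Groups received 10 or 20 mg/kg test compound injected subcutaneously into the back skin. Serum was assayed for ALT, AST, urea, CREA and UA. Heart, liver, spleen, lung and kidney were examined histologically by H&E. Error bars are SD from 3 biological replicates.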

CNC(C)C1CCC(N)C(OC2C(N)CC(N)C(OC3OCC(C)(O)C(NC)C3O)C2O)O1 (stereo not drawn) [Gentamicin, gentamicin]
Effect on preestablished mixed biofilm [1]: little impact

NCCCC[C@H](NC(=O)[C@H](CCCCN)NC(=O)[C@H](Cc1c[nH]c2ccccc12)NC(=O)[C@H](CCCCN)NC(=O)[C@H](CCCCN)NC(=O)[C@H](Cc1c[nH]c2ccccc12)NC(=O)[C@@H](N)Cc1c[nH]c2ccccc12)C(=O)N[C@@H](Cc1c[nH]c2ccccc12)C(=O)N[C@@H](Cc1c[nH]c2ccccc12)C(N)=O [Peptide K6] (H-WWKKWKKWW-NH2)
Histological examination of heart, liver, spleen, kidneys, lungs (H&E) (nude mice): no abnormalities
Serum levels of ALT, AST, UA, urea and CREA (nude mice): within normal range
